Results taken from ChEMBL document CHEMBL3867438, “Cytotoxic Tirucallane and Apotirucallane Triterpenoids from the Stems of Picrasma quassioides” (J Nat Prod, 2016).
Calls of active or inactive are those of the source. The calls are words filed in the database; no cut-off is given here.

Columns and labels:
MKN-28 [1] = experiment: Induction of mitochondrial apoptosis in human MKN28 cells assessed as caspase 3 activation at 2 to 8 uM after 48 hrs by Western blot analysis; assay type: functional, cell-based
Method in brief: (§1)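 MKN-28 cells (1 × 10^6/dish) cultured with compound at 2, 6 and 8 μM for 48 h. Cells lysed for 30 min on ice in RIPA buffer with DTT, PMSF and phosphatase inhibitor, then spun at 14000g, 4 °C, 15 min. Protein measured by BCA. Blots probed for Bcl-2, Bax, Bad, cleaved and pro-caspase-3 and -9, with β-actin as loading control.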

MKN-28 [2] = experiment: Induction of apoptosis in human MKN28 cells assessed as increase in early apoptotic cells after 48 hrs by annexin V-FITC/PI staining based flow cytometry; assay type: functional, cell-based
Method in brief: (§2)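 MKN-28 cells (3 × 10^5/well) treated at 2, 6 and 8 μM for 48 h. Stained with annexin V-FITC and PI using a kit per the maker's protocol, then analysed by flow cytometry. Apoptotic populations quantified, early and late apoptosis counted separately. Data given as mean with SD; one-way ANOVA with Tukey's post hoc test.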

MKN-28 [3] = experiment: Induction of mitochondrial apoptosis in human MKN28 cells assessed as caspase 9 activation at 2 to 8 uM after 48 hrs by Western blot analysis; assay type: functional, cell-based; method in brief: as §1
MKN-28 [4] = experiment: Induction of apoptosis in human MKN28 cells assessed as necrotic cells at 8 uM after 48 hrs by annexin V-FITC/PI staining based flow cytometry (reference value: 0%); assay type: functional; method in brief: as §2
MKN-28 [5] = experiment: Induction of apoptosis in human MKN28 cells assessed as early apoptotic cells at 8 uM after 48 hrs by annexin V-FITC/PI staining based flow cytometry (reference value: 0.043%); assay type: functional; method in brief: as §2
MKN-28 [6] = experiment: Induction of mitochondrial apoptosis in human MKN28 cells assessed as increase in bax expression level at 2 to 8 uM after 48 hrs by Western blot analysis; assay type: functional, cell-based; method in brief: as §1
MKN-28 [7] = experiment: Induction of apoptosis in human MKN28 cells assessed as necrotic cells at 6 uM after 48 hrs by annexin V-FITC/PI staining based flow cytometry (reference value: 0%); assay type: functional; method in brief: as §2
MKN-28 [8] = experiment: Induction of apoptosis in human MKN28 cells assessed as viable cells at 2 uM after 48 hrs by annexin V-FITC/PI staining based flow cytometry (reference value: 100%); assay type: functional; settings: MKN-28, 48 h, read-out: Activity; method in brief: as §2
MKN-28 [9] = experiment: Induction of apoptosis in human MKN28 cells assessed as necrotic cells at 2 uM after 48 hrs by annexin V-FITC/PI staining based flow cytometry (reference value: 0%); assay type: functional; method in brief: as §2
[10] = Cytotoxicity against human MCF7 cells assessed as inhibition of cell proliferation after 48 hrs by MTT assay; assay type: functional, cell-based; settings: MCF7, 48 h
Method in brief: (§3)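 Cells grown in DMEM with 10% FBS, 100 U/mL penicillin, 100 μg/mL streptomycin, 37 °C, 5% CO2. Seeded 5 × 10^3 cells/well, 12 h, then exposed to compounds for 48 h. MTT (5 mg/mL stock) added for 4 h at 37 °C, formazan dissolved in DMSO, absorbance read at 570 nm. IC50 relative to untreated control. Triplicate, repeated twice; cis-platinum as positive control.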

MKN-28 [11] = experiment: Induction of apoptosis in human MKN28 cells assessed as late apoptotic cells at 6 uM after 48 hrs by annexin V-FITC/PI staining based flow cytometry (reference value: 0%); assay type: functional; method in brief: as §2
MKN-28 [12] = experiment: Induction of mitochondrial apoptosis in human MKN28 cells assessed as increase in bad expression level at 2 to 8 uM after 48 hrs by Western blot analysis; assay type: functional, cell-based; method in brief: as §1
[13] = Cytotoxicity against human A549 cells assessed as inhibition of cell proliferation after 48 hrs by MTT assay; assay type: functional, cell-based; settings: A549, 48 h; method in brief: as §3
MKN-28 [14] = experiment: Induction of apoptosis in human MKN28 cells assessed as late apoptotic cells at 8 uM after 48 hrs by annexin V-FITC/PI staining based flow cytometry (reference value: 0%); assay type: functional; method in brief: as §2
MKN-28 [15] = experiment: Induction of apoptosis in human MKN28 cells assessed as increase in late apoptotic cells after 48 hrs by annexin V-FITC/PI staining based flow cytometry; assay type: functional, cell-based; method in brief: as §2
[16] = Cytotoxicity against human MKN28 cells assessed as inhibition of cell proliferation after 48 hrs by MTT assay; assay type: functional, cell-based; settings: MKN-28, 48 h; method in brief: as §3
MKN-28 [17] = experiment: Induction of mitochondrial apoptosis in human MKN28 cells assessed as decrease in bcl-2 expression level at 2 to 8 uM after 48 hrs by Western blot analysis; assay type: functional, cell-based; method in brief: as §1
MKN-28 [18] = experiment: Induction of apoptosis in human MKN28 cells assessed as early apoptotic cells at 2 uM after 48 hrs by annexin V-FITC/PI staining based flow cytometry (reference value: 0.043%); assay type: functional; method in brief: as §2
MKN-28 [19] = experiment: Induction of apoptosis in human MKN28 cells assessed as early apoptotic cells at 6 uM after 48 hrs by annexin V-FITC/PI staining based flow cytometry (reference value: 0.043%); assay type: functional; method in brief: as §2
MKN-28 [20] = experiment: Induction of apoptosis in human MKN28 cells assessed as late apoptotic cells at 2 uM after 48 hrs by annexin V-FITC/PI staining based flow cytometry (reference value: 0%); assay type: functional; method in brief: as §2
MKN-28 [21] = experiment: Induction of apoptosis in human MKN28 cells assessed as viable cells at 8 uM after 48 hrs by annexin V-FITC/PI staining based flow cytometry (reference value: 100%); assay type: functional; settings: MKN-28, 48 h, read-out: Activity; method in brief: as §2
MKN-28 [22] = experiment: Induction of apoptosis in human MKN28 cells assessed as viable cells at 6 uM after 48 hrs by annexin V-FITC/PI staining based flow cytometry (reference value: 100%); assay type: functional; settings: MKN-28, 48 h, read-out: Activity; method in brief: as §2

In the case of `CCO[C@@H]1O[C@@H](C=C(C)C)C[C@H]1[C@@H]1CC=C2[C@]3(C)[C@H](O)C[C@H]4C(C)(C)[C@H](O)CC[C@]4(C)[C@H]3CC[C@]21C`, the Activity (MKN-28 [1]) is reported as “Active”, the Activity (MKN-28 [2]) is reported as “Dose-dependent effect” and the Activity (MKN-28 [3]) is reported as “Active”. The Activity (MKN-28 [4]) was 0.685%, the Activity (MKN-28 [5]) was 12.4% and the Activity (MKN-28 [6]) was “Active”. It also gave an Activity (MKN-28 [7]) of 2.51%, a viability at 2 µM (MKN-28 [8]) of 93.2% and an Activity (MKN-28 [9]) of 0.869%. For the same compound, the IC50 [10] was 9.1 µM, the Activity (MKN-28 [11]) was 12.6% and the Activity (MKN-28 [12]) was “Active”. The IC50 [13] was 5.6 µM, the Activity (MKN-28 [14]) was 21% and the Activity (MKN-28 [15]) was “Dose-dependent effect”. For the same compound, the IC50 [16] was 2.5 µM, the Activity (MKN-28 [17]) was “Active” and the Activity (MKN-28 [18]) was 3.21%. For the same compound, the Activity (MKN-28 [19]) was 5.76%, the Activity (MKN-28 [20]) was 2.69% and the viability at 8 µM (MKN-28 [21]) was 66%. The viability at 6 µM (MKN-28 [22]) was 78.9%.
